Changes are numbered by the printed parent chain.
Key:
[1] = target: T1, WT hTMPK (Homo sapiens, UniProt P23919); test: ADP binding constants by two-dimensional NMR lineshape fitting of ADP titration; details: for Kd / koff: 34 °C, pH 6.9
T1 sequence (P23919 1-212): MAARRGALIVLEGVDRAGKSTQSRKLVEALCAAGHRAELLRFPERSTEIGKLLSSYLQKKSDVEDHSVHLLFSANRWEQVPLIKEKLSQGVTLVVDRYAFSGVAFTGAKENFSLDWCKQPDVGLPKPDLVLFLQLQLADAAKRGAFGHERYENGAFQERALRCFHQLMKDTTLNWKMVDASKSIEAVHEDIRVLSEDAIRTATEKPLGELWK
How it was run: (§1)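 ILV methyl-labelled (13CH3/13CHD2) His-tagged hTMPK was expressed in E. coli and purified by cobalt affinity and cation exchange. Samples were in D2O with 20 mM MES, 150 mM NaCl, 10 mM MgCl2, 1 mM DTT, pH 6.9, plus 2 mM TMP or AZTMP. Protein was WT 0.8 mM and F105Y 0.4 mM. ADP was titrated at 0–2.4 ligand:protein across a 1H–13C HMQC series at 34 °C. KD and koff came from 2D lineshape fitting of five shifting methyl peaks (2-state model) with bootstrap errors.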

[2] = target: T2, F105Y hTMPK (Homo sapiens, UniProt P23919, F105Y); test: as above; details: for Kd / koff: 34 °C, pH 6.9
T2 sequence (P23919 1-212 F105Y): T1 sequence (P23919 1-212) with F105Y
How it was run: as §1

[3] = target: T1, WT hTMPK; type: binding; details: WT–AZTMP, 2 mM ADP, Ile184δ1 CPMG RD
How it was run: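 Ile184δ1 CHD2 methyl 1H CPMG dispersion was run at 34 °C on a WT–AZTMP sample with 2 mM ADP, in pH 6.9 MES/MgCl2 D2O buffer. Trelax was 40 ms with ncyc 1–78. pa and kex were fitted by grid search to the full exchange equation, and koff was derived from them. Errors are ±2 standard error from 100 bootstrap resampled datasets.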

[4] = target: T1, WT hTMPK; details: cited from earlier work
[5] = target: T2, F105Y hTMPK; details: cited from earlier work
[6] = system: TMPK from yeast (ScTMPK); details: cited from earlier work

Compound | Kd ([1]; ADP binding to WT hTMPK with 2 mM AZTMP bound) | Kd ([1]; ADP binding to WT hTMPK with 2 mM TMP bound) | koff ([1]; ADP off-rate from WT hTMPK with 2 mM AZTMP bound) | koff ([1]; ADP off-rate from WT hTMPK with 2 mM TMP bound) | faster ADP off-rate (koff) with AZTMP bound than with TMP bound ([1]; WT hTMPK) | Kd ([2]; ADP binding to F105Y hTMPK with 2 mM AZTMP bound) | Kd ([2]; ADP binding to F105Y hTMPK with 2 mM TMP bound) | koff ([2]; ADP off-rate from F105Y hTMPK with 2 mM AZTMP bound) | koff ([2]; ADP off-rate from F105Y hTMPK with 2 mM TMP bound) | reduced ADP off-rate (koff) with AZTMP bound relative to TMP bound ([2]; F105Y hTMPK) | koff estimated from kex and pa [3] | Km [4] | kCAT ([4]; substrate phosphorylation) | kCAT ([5]; F105Y hTMPK, substrate phosphorylation) | Km ([5]; F105Y hTMPK) | reduction of activity toward TMP by Phe105Tyr mutation ([5]; F105Y vs WT hTMPK) | kCAT [6]
Nc1ncnc2c1ncn2[C@@H]1O[C@H](COP(=O)(O)OP(=O)(O)O)[C@@H](O)[C@H]1O [ADP] | 15 ± 1 µM | 15 ± 2.1 µM | 24 ± 0.8 s^–1 | 12 ± 0.7 s^–1 | 2 fold | 4.4 ± 1.7 µM | 4.2 ± 1.3 µM | 0.20 ± 0.9 s^–1 | 2.7 ± 0.8 s^–1 | 15 fold | 31 ± 5.1 s^–1 |  |  |  |  |  | 
Cc1cn([C@H]2C[C@H](O)[C@@H](COP(=O)(O)O)O2)c(=O)[nH]c1=O [TMP, thymidine monophosphate] |  |  |  |  |  |  |  |  |  |  |  | 6.3 µM | 0.73 s^–1 | 0.17 s^–1 | 4.2 µM | 4 fold | 35 s^–1

— publication PMC7017412 (ACS Omega, 2020)
